High-throughput results: PubChem BioAssay, several laboratories
Sampled rows, rich in hits. Any-hit rate of the full collection: about 3.4%.
PKD1 kinase inh: PKD1 (human) kinase inhibition; PKD1 kinase fluorescence polarization assay; inhibition, % (test concentration not listed); 200,000 tested, 0.056% active; AID 797; in the data active = inhibition above about 50%
p97 ATPase inh: human p97 ATPase inhibition | inhibition, % at 8 µM | P55072 | AID 1481 | 220,000 tested, 0.42% active | recombinant p97 ATPase, Kinase-Glo ATP luminescence, 3 h; in the data active = inhibition above about 15%;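 note: 0% = DMSO vehicle and 100% = wells lacking enzyme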
ROMK primary: modulates human ROMK potassium channel activity; P48048; Tet-inducible ROMK, thallium flux fluorescence; actives lie on both sides; B-score at 10 µM; 130,000 tested, 2% active;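 active = signal ratio slope over the read window, or its plate-corrected B-score, at least 3 SD from the plate mean, either direction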;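 note: B-score of the F/F0 ratio slope over 7 to 12 s after thallium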
Target sequence (P48048 whole entry, looked up): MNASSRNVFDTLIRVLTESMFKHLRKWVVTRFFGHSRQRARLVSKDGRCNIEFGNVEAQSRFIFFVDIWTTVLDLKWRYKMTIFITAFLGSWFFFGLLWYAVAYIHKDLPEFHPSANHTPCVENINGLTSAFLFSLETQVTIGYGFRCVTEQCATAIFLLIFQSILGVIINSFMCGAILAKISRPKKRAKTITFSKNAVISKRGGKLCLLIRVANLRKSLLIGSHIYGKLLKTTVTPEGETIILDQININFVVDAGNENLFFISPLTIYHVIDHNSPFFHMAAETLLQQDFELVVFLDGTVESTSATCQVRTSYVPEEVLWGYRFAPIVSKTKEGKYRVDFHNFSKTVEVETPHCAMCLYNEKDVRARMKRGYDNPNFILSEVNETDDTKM
Mdm2 ligase inh: blocks human Mdm2 ubiquitin ligase activity; Q00987; 210,000 tested, 0.11% active; AID 1230; signal enhancement, % at 5 µM; cell-based MDM2 ubiquitination luciferase reporter, 2 h; 0 = plate control, 100 = twice control, blank-subtracted;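 active = signal enhancement of 30% or more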;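 note: luminescence tracks abundance of the self-degrading MDM2-luciferase fusion protein; higher signal means inhibition of MDM2 E3 ligase activity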
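Buffer or medium: Cells held in DMEM | Assay system: Stable mammalian line carrying autodegrading MDM2–luciferase fusion reporter | Quantity: 2000 cells/well | Times: 4 h settle plus 2 h compound, 37 °C | Doses: One concentration, 5 µM, with 0.2% DMSO | Technique: Luminescence with SteadyLite reagent, 15 min at room temperature | Benchmarks: Plate controls and plate blanks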
Cl transport mod: modulates chloride dependent transport by human KCC2; 190,000 tested, 2.2% active; B-score of Tl+ flux slope (higher = more flux/activation; lower = inhibition) at 10 µM; Q9H2X9; KCC2 cells, thallium flux FluoZin-2 fluorescence;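 active = thallium flux slope and its plate-corrected score both differing from the plate sample mean at a set confidence after two filtering rounds, in either direction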;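 note: slope of fluorescence scaled to starting intensity during 10 to 20 s after thallium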
Redox H2O2 prof: compounds producing H2O2 with reducing agent – biochemical, NIH compound library profiling, artefact control for MLSCN library redox annotation, primary screen; DTT-dependent redox cycling H2O2, phenol red/HRP absorbance; 100% = 100 µM peroxide control, 0% = buffer; activation, % at 10 µM; 200,000 tested, 0.03% active;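 active = activation of at least 50% relative to the plate's high and low controls in the primary single-dose screen; inactive = activation below 50%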;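 note: compound incubated with DTT at 0.8 mM final as the reducing agent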
ROMK hit retest: retested hit modulating human ROMK potassium channel; ROMK thallium flux, fluorescence ratio; active compounds read low; shares compounds with ROMK primary; 3,000 tested, 54% active; normalized thallium flux (F/F0 slope) at 10 µM;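 active = Flux at 10 µM at least 3 SD below or above vehicle control mean in one or both replicates; inconclusive = no clear call, values can overlap the other calls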
* hit, by the source's call; i = inactive; ? = inconclusive; / = no result given.

SMILES	PKD1 kinase inh	p97 ATPase inh	ROMK primary	Mdm2 ligase inh	Cl transport mod	Redox H2O2 prof	ROMK hit retest
CCN1CCN(c2c(/C=C3\SC(=S)N(Cc4ccco4)C3=O)c(C)c(C#N)c(=O)n2C)CC1	/	9	/	/	-0.37	/	0.048*
O=Cc1cccc(OC(=O)c2ccc(Cl)cc2Cl)c1	-1	14	3*	-14	/	0	0.088
Cc1ccc(S(=O)(=O)N2CCCCC2)cc1NC(=O)COC(=O)Cc1cccc(C(F)(F)F)c1	-8	-3	-4*	-2	-0.012	-1	0.063*
Cc1ccc(-n2ncc(C(=O)Nc3cc(Cl)ccc3Cl)c2C2CCNCC2)cc1	3	0	-6.2*	-22	-0.64	-1	0.058*
COc1ccc(C2(c3ccc(OC(C)=O)cc3OC(C)=O)CC(c3ccccc3)NC(=S)N2)cc1 (stereo not given)	9	0	-0.19	-9	-0.53	-1	/
O=c1cc(O)c2c(=O)[nH]c(=O)n(-c3ccccc3)c2[nH]1	1	0	/	-10	0.01	-1	/
O=C1CCC/C(=N\NC(=O)c2ccc(COc3ccccc3-c3ccccc3)cc2)C1	-6	-1	-5.5*	-2	0.0034	1	0.078
COc1nc(OC)nc(N2CCC(C(=O)NCc3ccc(F)cc3)CC2)n1	8	0	-0.055	-18	/	0	/
Cc1cc(N2CCCC2)ccc1/C=C1\NC(=S)N(C)C1=O	-5	2	-3.2*	-11	/	-1	0.025*
Cc1cc2cc(CN(Cc3ccco3)C(=O)NCc3ccccc3)c(=O)[nH]c2cc1C	-2	-6	-5.2*	-1	-0.96	0	0.059*
Cc1ccc(NC(=O)c2ccccc2O)cc1	0	8	/	8	-1.7	-3	0.065*
Cc1cc2sc3ccccc3c(=O)c2c(C)c1O	-1	5	0.47	2	0.61	-1	/
CCSc1nc2cc(C(=O)OC)ccc2c(=O)n1CC	-14	0	/	-4	-0.054	2	/
COc1cccc(N2CCN(c3c(C#N)c(C(F)(F)F)nn3C)CC2)c1	0	-4	-4.1*	4	0.83	0	0.06*
Fc1ccc(-c2cnn3c(-c4cccs4)ccnc23)cc1	1	-1	-2.3*	-70	0.4	0	0.063*
Cc1ccc(C(=O)O)cc1NC(=S)NC(=O)c1ccc(-c2ccc(Cl)cc2)o1	/	-5	/	-7	-1.5	/	/
CC1=CC(C)(C)N(C(=O)CNC2CCCC2)c2cc(C)ccc21	2	0	-4*	-1	-0.17	-1	0.05*
O=C1c2ccccc2NC(c2ccc(-c3cccc([N+](=O)[O-])c3)o2)N1O (stereo not given)	-20	2	-3.6*	-5	3.4	0	0.061*
CN(NC(=O)c1ccc(Cl)cc1)c1nc(-c2ccccc2)nnc1C(F)(F)F	-1	3	/	-9	-0.51	2	/
COc1ccc(NC(=O)CSc2nc(C)cc(C)n2)cc1	-13	-7	0.34	-5	/	0	/
C=CCn1c(SCC(=O)NC2CCCCC2)nnc1C1CCCCC1	-5	-7	/	3	0.41	1	/
Cn1c(-c2ccc3c(c2)OCO3)cnc1NCc1cccc(Cl)c1	-2	-5	-4.8*	-16	-0.69	0	0.065*
O=C(N/N=C\c1c(O)ccc2ccccc12)c1ccc(S(=O)(=O)N2CCCCC2)cc1	-11	1	-3.8*	-12	i	0	0.051*
Cc1ccc(-n2ncc3c(=O)[nH]c(SCC(=O)N4CCCc5ccccc54)nc32)cc1	0	3	/	-10	0.87	2	/
Cc1ccc(-c2nnc(N3CCN(C(=O)COc4ccccc4)CC3)c3ccccc23)cc1	4	-6	-2.4	-12	-1.7	0	/
SMILES	PKD1 kinase inh	p97 ATPase inh	ROMK primary	Mdm2 ligase inh	Cl transport mod	Redox H2O2 prof	ROMK hit retest
CC(=O)N1CCN(c2ccccc2NC(=O)COc2cc(C)ccc2C(C)C)CC1	-8	-8	/	-5	/	3	0.078
COc1cc(/C=C2/C(=O)N(c3ccccc3)N=C2C)ccc1OS(=O)(=O)c1ccccc1	9	6	0.54	-6	0.55	0	/
CN(CCCC(=O)Nc1ccncc1)S(=O)(=O)c1ccc(Cl)cc1	-7	5	-3.4*	-7	-1	2	0.065*
O=C(NCc1cccs1)C1CCN(S(=O)(=O)c2ccc(Br)s2)CC1	-2	-7	0.037	-20	/	0	/
Cc1ccc2[nH]c(=O)c(C(c3nnnn3CC3CCCO3)N3CCc4ccccc4C3)cc2c1 (stereo not given)	-3	0	-1.6	-8	0.39	1	/
CC(=O)Oc1ccc([N+](=O)[O-])cc1N1C(=O)c2ccccc2C1=O	-8	6	2	-1	2.4	0	/
CC(/C=N/NC(=O)c1cc(-c2ccncc2)nc2ccccc12)=C\c1ccco1	-1	2	3.7*	-3	0.58	1	0.09
Cc1nnc(N(C)C(=O)c2cnccn2)s1	0	6	0.56	-5	0.47	-2	/
COCCn1nnnc1C(c1cc(OC)ccc1OC)N1CCc2ccccc2C1 (stereo not given)	8	-1	-2.1*	-8	0.22	0	0.078
NS(=O)(=O)c1cc(C(=O)N=Nc2c(O)[nH]c3ccccc23)ccc1Cl	/	-6	/	-21	0.16	/	/
CCCCCCN1Cc2ccccc2C1	-6	-4	0.23	-30	0.52	1	/
O=[N+]([O-])c1ccc(CN2CCOCCOCCN(Cc3ccc([N+](=O)[O-])cc3)CCOCC2)cc1	-9	0	-9.9*	3	-1.1	0	0.012*
CCOC(=O)CSC1=NC(=O)/C(=C\c2ccc(OC(C)=O)cc2)S1	28	-5	/	-5	/	-2	0.04*
O=C(Nc1cccc(S(=O)(=O)c2cccc(NC(=O)C3CC3)c2)c1)C1CC1	-5	9	-0.8	-15	/	2	0.074
COc1ccccc1N1N=C(C(=O)c2ccccc2)C2C(=O)N(c3ccc(Br)cc3)C(=O)C21 (stereo not given)	/	4	/	-8	/	/	0.065*
Cc1cc(CSc2nc(C)cc(=O)[nH]2)c2ncccc2c1	-10	6	-11*	-1	-0.28	0	0.078
COc1cc(/C=C(/C#N)C(=O)Nc2ccccc2)ccc1OCc1ccc(C(=O)O)cc1	6	-1	-2.5*	-11	-3	4	0.053*
CC(C)CCNC(=O)CSc1nnc(-c2ccc(S(=O)(=O)N3CCCC3)cc2)n1C	-7	2	-0.17	-2	-0.81	0	/
O=[N+]([O-])c1c(Nc2ccccc2)ccc2nonc12	-13	4	/	-7	/	-1	/
O=C(Nc1nc(-c2cccs2)c(C(=O)C(F)(F)F)s1)c1ccccc1	-10	-2	-6.5*	/	-2.5	0	0.054*
